Reference: ChEMBL document CHEMBL1153817, “New resorcinol-anandamide "hybrids" as potent cannabinoid receptor ligands endowed with antinociceptive activity in vivo” (J Med Chem, 2009)
Calls of active or inactive are those of the source. The calls are words filed in the database; no cut-off is given here.

Experiments:
Cannabinoid receptor 1 [1] = target: T1, Cannabinoid receptor 1 (Homo sapiens, UniProt P21554); assay: Binding affinity to human recombinant CB1 receptor expressed in african green monkey COS cells by radioligand binding assay; format: cell-based
T1 sequence (P21554 whole entry): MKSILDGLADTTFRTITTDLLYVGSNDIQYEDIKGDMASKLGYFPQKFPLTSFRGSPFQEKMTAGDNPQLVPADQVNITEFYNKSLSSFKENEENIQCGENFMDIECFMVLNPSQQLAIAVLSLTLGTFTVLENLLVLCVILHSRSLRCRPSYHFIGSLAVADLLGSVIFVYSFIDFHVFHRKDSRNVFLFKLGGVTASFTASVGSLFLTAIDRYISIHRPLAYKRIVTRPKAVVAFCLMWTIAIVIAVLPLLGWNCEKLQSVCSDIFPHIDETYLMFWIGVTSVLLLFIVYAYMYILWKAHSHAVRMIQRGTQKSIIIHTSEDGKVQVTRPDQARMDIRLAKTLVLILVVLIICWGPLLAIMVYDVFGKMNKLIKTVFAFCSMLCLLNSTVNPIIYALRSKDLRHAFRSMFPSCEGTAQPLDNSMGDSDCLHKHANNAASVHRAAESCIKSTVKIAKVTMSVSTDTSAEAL

Cannabinoid receptor 2 [2] = target: T2, Cannabinoid receptor 2 (Homo sapiens, UniProt P34972); assay: Binding affinity to human recombinant CB2 receptor expressed in african green monkey COS cells by radioligand binding assay; format: cell-based
T2 sequence (P34972 whole entry): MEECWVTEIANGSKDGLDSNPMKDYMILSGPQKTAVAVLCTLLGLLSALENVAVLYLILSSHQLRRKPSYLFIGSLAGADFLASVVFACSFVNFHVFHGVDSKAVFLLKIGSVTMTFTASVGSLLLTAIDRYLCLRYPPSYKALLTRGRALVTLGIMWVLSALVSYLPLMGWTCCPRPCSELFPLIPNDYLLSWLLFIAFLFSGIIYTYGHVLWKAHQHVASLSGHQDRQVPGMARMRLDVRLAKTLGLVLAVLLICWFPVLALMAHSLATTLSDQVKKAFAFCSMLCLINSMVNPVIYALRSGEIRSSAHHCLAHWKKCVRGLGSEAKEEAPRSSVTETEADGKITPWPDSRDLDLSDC

COS = assay: Selectivity index, ratio of Ki for human CB2 receptor to Ki for human CB1 receptor expressed in african green monkey COS cells; format: cell-based
How it was run: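 Ki at COS-expressed human CB1 and CB2 each from [3H]CP-55,940 displacement (0.14 nM for CB1), IC50 converted via Cheng-Prusoff, mean of 3 experiments; index taken as ratio of the two Ki values.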

Cannabinoid receptor 1 [3] = target: T1, Cannabinoid receptor 1; assay: Displacement of [3H]CP-55940 form human CB1 receptor expressed in HEK cells at 10 uM; format: cell-based; conditions: HEK293
Cannabinoid receptor 2 [4] = target: T2, Cannabinoid receptor 2; assay: Displacement of [3H]CP-55940 form human CB2 receptor expressed in HEK cells at 10 uM; format: cell-based; conditions: HEK293
Cannabinoid receptor 1 [5] = target: T3, Cannabinoid receptor 1 (Rattus norvegicus, UniProt P20272); assay: Binding affinity to CB1 receptor in rat brain membrane; format: cell membranes
T3 sequence (P20272 whole entry): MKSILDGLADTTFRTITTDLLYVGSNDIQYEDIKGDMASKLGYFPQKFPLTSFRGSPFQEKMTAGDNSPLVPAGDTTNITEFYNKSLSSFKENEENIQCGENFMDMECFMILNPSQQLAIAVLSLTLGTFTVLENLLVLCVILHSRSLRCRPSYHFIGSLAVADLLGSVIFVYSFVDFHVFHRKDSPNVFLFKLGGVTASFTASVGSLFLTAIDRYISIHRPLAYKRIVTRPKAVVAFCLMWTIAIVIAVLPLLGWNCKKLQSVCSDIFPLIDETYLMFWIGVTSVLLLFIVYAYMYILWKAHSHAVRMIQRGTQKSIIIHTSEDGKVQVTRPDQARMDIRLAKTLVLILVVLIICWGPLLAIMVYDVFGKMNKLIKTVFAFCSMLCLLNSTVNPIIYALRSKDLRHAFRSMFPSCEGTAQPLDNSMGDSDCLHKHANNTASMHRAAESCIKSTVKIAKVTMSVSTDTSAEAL

Cannabinoid receptor 1 [6] = target: T3, Cannabinoid receptor 1; assay: Binding affinity to CB1 receptor in rat spleen membrane; format: cell membranes
Cannabinoid receptor 2 [7] = target: T4, Cannabinoid receptor 2 (Rattus norvegicus, UniProt Q9QZN9); assay: Binding affinity to CB2 receptor in rat brain membrane; format: cell membranes
T4 sequence (Q9QZN9 whole entry): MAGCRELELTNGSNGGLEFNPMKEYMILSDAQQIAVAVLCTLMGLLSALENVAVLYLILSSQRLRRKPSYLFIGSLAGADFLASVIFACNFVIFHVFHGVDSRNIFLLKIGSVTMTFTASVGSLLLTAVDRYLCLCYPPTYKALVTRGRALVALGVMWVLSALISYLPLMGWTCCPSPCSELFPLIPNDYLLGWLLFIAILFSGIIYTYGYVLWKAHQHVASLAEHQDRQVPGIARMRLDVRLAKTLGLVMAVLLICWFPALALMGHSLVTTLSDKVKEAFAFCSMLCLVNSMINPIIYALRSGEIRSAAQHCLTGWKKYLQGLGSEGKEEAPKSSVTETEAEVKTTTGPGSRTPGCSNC

Cannabinoid receptor 2 [8] = target: T4, Cannabinoid receptor 2; assay: Binding affinity to CB2 receptor in rat spleen membrane; format: cell membranes
Mus musculus [9] = assay: Antinociceptive activity against formalin-induced paw pain in mouse at 1 mg/kg, ip pretreated 15 mins before formalin challenge assessed after 30 to 45 mins; format: functional, organism-based; design: dose 1 mg/kg
How it was run: (§1)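 Formalin (1.25% in saline, 30 µL) injected into dorsal hind paw; mice randomised, n = 8-10 per group, one treatment each. Test drug given ip in 10% DMSO/saline 15 min pre-formalin; rimonabant or AM630 (1 mg/kg ip) given 5 min before test drug. Lifting, licking, shaking, flinching timed per 5 min over 60 min; one-way ANOVA with Bonferroni.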

Mus musculus [10] = assay: Antinociceptive activity against formalin-induced paw pain in mouse at 1 mg/kg, ip pretreated 15 mins before formalin challenge assessed after 30 to 45 mins in presence of CB1 receptor-antagonist rimonabant; format: functional, organism-based; design: dose 1 mg/kg; how it was run: as §1
Mus musculus [11] = assay: Antinociceptive activity against formalin-induced paw pain in mouse at 1 mg/kg, ip pretreated 15 mins before formalin challenge assessed after 30 to 45 mins in presence of CB2 receptor-antagonist AM630; format: functional, organism-based; design: dose 1 mg/kg; how it was run: as §1

Structure (SMILES) | Ki (Cannabinoid receptor 1 [1]; read-out: Ki) [µM] | Ki (Cannabinoid receptor 2 [2]; read-out: Ki) [µM] | Ratio Ki (COS) [µM] | Activity (Cannabinoid receptor 1 [3]) [%] | Activity (Cannabinoid receptor 2 [4]) [%] | Ki (Cannabinoid receptor 1 [1]; cos) | Ki (Cannabinoid receptor 1 [1]; read-out: pKi (converted)) [µM] | Ki (Cannabinoid receptor 2 [2]; cos) | Ki (Cannabinoid receptor 2 [2]; read-out: pKi (converted)) [µM] | IC50 (Cannabinoid receptor 1 [5]) [µM] | IC50 (Cannabinoid receptor 1 [6]) [µM] | IC50 (Cannabinoid receptor 2 [7]) [µM] | IC50 (Cannabinoid receptor 2 [8]) [µM] | Activity (Mus musculus [9]) | Activity (Mus musculus [10]) | Activity (Mus musculus [11])
CC(C)CCOc1cc(O)cc(OCCCCCCCCCCC(=O)NC2CC2)c1 | 0.22 | 0.13 | 1.7 | > 50 | > 50 |  |  |  |  |  |  |  |  |  |  | 
CCCCCCC(C)(C)c1cc(O)cc(OCCCCCCCCCCC(=O)NC2CC2)c1 | 0.021 | 0.0079 | 2.7 | > 50 | > 50 |  |  |  |  |  |  |  |  |  |  | 
CCCCCCC(C)(C)c1cc(O)cc(OCCCCCCCCCCC(=O)NCCc2ccc(O)c(O)c2)c1 | 3.4 | 5 | 0.7 | > 50 | > 50 |  |  |  |  |  |  |  |  |  |  | 
O=C(CCCCCCCCCCOc1cc(O)cc(O)c1)NC1CC1 |  |  |  | > 50 | > 50 | Not Active | 10 | Not Active | 10 | > 10 | > 10 | > 10 | > 10 |  |  | 
O=C(CCCCCCCCCCOc1cc(O)cc(O)c1)NCC1CC1 |  |  |  | > 50 | > 50 | Not Active | 10 | Not Active | 10 | > 10 | > 10 | > 10 | > 10 |  |  | 
CC(C)CCOc1cc(O)cc(OCCCCCCCCCCC(=O)NCC2CC2)c1 | 2.3 | 0.2 | 11.5 | > 50 | > 50 |  |  |  |  |  |  |  |  |  |  | 
CCCCCCC(C)(C)c1cc(O)cc(OCCCCCCCCCCC(=O)NCC2CC2)c1 | 1 | 0.035 | 28.6 | > 50 | > 50 |  |  |  |  |  |  |  |  |  |  | 
CCCCCCCOc1cc(O)cc(OCCCCCCCCCCC(=O)NC2CC2)c1 | 2.22 | 0.21 | 10.6 | > 50 | > 50 |  |  |  |  |  |  |  |  |  |  | 
CCCCCCC(C)(C)c1cc(O)cc(OCCCCCCCCCCC(=O)NCc2ccc(O)c(OC)c2)c1 | 2.82 | 0.51 | 5.5 | > 50 | > 50 |  |  |  |  |  |  |  |  |  |  | 
O=C(CCCCCCCCCCOc1cc(O)cc(O)c1)NCCO |  |  |  | > 50 | > 50 | Not Active | 10 | Not Active | 10 | > 10 | > 10 | > 10 | > 10 |  |  | 
CC(C)CCOc1cc(O)cc(OCCCCCCCCCCC(=O)NCCO)c1 | 2.88 | 0.57 | 5.1 | > 50 | > 50 |  |  |  |  |  |  |  |  |  |  | 
CCCCOc1cc(O)cc(OCCCCCCCCCCC(=O)NC2CC2)c1 | 0.28 | 0.12 | 2.3 | > 50 | > 50 |  |  |  |  |  |  |  |  |  |  | 
CCCCCCC(C)(C)c1cc(O)cc(OCCCCCCCCCCCC(=O)NC2CC2)c1 | 0.17 | 0.02 | 8.5 | > 50 | > 50 |  |  |  |  |  |  |  |  |  |  | 
CCCCCCC(C)(C)c1cc(O)cc(OCCCCCCCCCCC(=O)NCCO)c1 | 0.31 | 0.03 | 10.3 | > 50 | > 50 |  |  |  |  |  |  |  |  |  |  | 
CCCCCCCOc1cc(O)cc(OCCCCCCCCCCC(=O)NCCO)c1 | 3.07 | 2.42 | 1.3 | > 50 | > 50 |  |  |  |  |  |  |  |  |  |  | 
CCCCCCC(C)(C)c1cc(O)cc(OCCCCCCCC(=O)NCCO)c1 | 0.056 | 0.16 | 0.4 | > 50 | > 50 |  |  |  |  |  |  |  |  |  |  | 
CCCCCCC(C)(C)c1cc(O)cc(OCCCCCCCCCCCC(=O)NCC2CC2)c1 | 5.4 | 0.6 | 9 | > 50 | > 50 |  |  |  |  |  |  |  |  |  |  | 
CCCCCCC(C)(C)c1cc(O)cc(OCCCCCCCC(=O)NC2CC2)c1 | 0.0056 | 0.0079 | 0.7 | > 50 | > 50 |  |  |  |  |  |  |  |  | Active | inactive | inactive
CCCCCCC(C)(C)c1cc(O)cc(OCCCCCCCC(=O)NCC2CC2)c1 | 0.1 | 0.034 | 2.9 | > 50 | > 50 |  |  |  |  |  |  |  |  |  |  | 
CCCCCCC(C)(C)c1cc(O)cc(OCCCCCCCCCCCC(=O)NCCO)c1 | 0.82 | 0.08 | 10.3 | > 50 | > 50 |  |  |  |  |  |  |  |  |  |  | 
CCCCCc1cc(O)cc(OCCCCCCCCCCC(=O)NC2CC2)c1 |  |  | 0.4 |  |  |  |  |  |  |  |  |  |  |  |  | 
CCCCOc1cc(O)cc(OCCCCCCCCCCC(=O)NCCO)c1 | 2.41 | 1.62 | 1.5 | > 50 | > 50 |  |  |  |  |  |  |  |  |  |  | 
